The nature of data set [1]: Binding affinity to human CD4 signal peptide expressed in CHO cells assessed as down-modulation of YFP-fused CD4 expression after 24 hrs by flow cytometric analysis. It is filed as cell-based. The essentials:
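CHO cells stably expressing human CD4 fused C-terminally to YFP, treated 24 h at 37 °C with 1:5 serial dilutions. Washed, fixed in 1% formaldehyde, flow cytometry with 488 nm excitation and YFP in FL-1. YFP median fluorescence as % of untreated cells after subtracting non-transfected background. IC50 = 50% decrease; mean ± SD, n ≥ 3.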

Data set [2] has as its system Human immunodeficiency virus 1. The experiment in a line: Antiviral activity against CXCR4 using HIV-1 NL4.3 infected in human MT4 cells assessed as reduction of viral replication preincubated for 15 mins with cells followed by viral infection measured after 4 days by MTS/PES method. It is filed as functional, organism-based. The note with it: Human immunodeficiency virus 1, NL4.3, MT4. The essentials:
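MT-4 T cells at 3.75×10⁵ cells/mL in RPMI 1640 with 10% FBS and 2 mM L-glutamine, exposed to compounds for 15 min, then infected with HIV-1 NL4.3 (30 pg/well) at 37 °C. After 4 days, viability by MTS/PES absorbance at 490 and 700 nm, used to derive IC50 for viral replication. Mean ± SD, n = 2 or 3.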

Another data set has as its system MT4. Put plainly: Cytotoxicity against human MT4 cells after 48 hrs by MTS/PES method. In kind it is cell-based. As to conditions: mt4, 48 h. In outline: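 MT-4 cells at 10⁴ per well in DMEM with 10% FBS and 10 mM HEPES, incubated with compounds 48 h at 37 °C. Viability by MTS/PES; CC50 taken as the concentration reducing viability by 50%.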

The term IC50 denotes the point on the concentration scale where inhibition reaches its midpoint. Broadly, the pIC50 is the IC50 on a negative log10 scale, so that one unit is a factor of ten. The term CC50 denotes the concentration at which the toxic effect on the cells reaches its halfway point.

Molecules are shown by their SMILES.

`C=C1CN(S(=O)(=O)c2ccc(C)cc2)CCCN(Cc2ccccc2)CCCN(S(=O)(=O)c2ccc(N)cc2)C1.Cl`: in data set [1], the IC50 was 2.42 µM and the pIC50 was determined as 5.62. For the same compound, the IC50 in data set [2] was determined as 7.72 µM. The same compound returned a CC50 with MT4 of 63.4 µM.
Regarding `C=C1CN(S(=O)(=O)c2ccc(C)cc2)CCCN(Cc2ccccc2)CCCN(S(=O)(=O)c2ccc(N(C)C)cc2)C1.Cl`, in data set [1], the half-maximal inhibitory concentration (IC50) stood at 0.17 µM and the negative logarithm of the IC50 (pIC50) came to 6.77. Moreover, in data set [2], the IC50 worked out at 0.62 µM. Besides, the CC50 with MT4 is > 150 µM.
As to `C=C1CN(S(=O)(=O)c2ccc(C)cc2)CCCN(Cc2ccccc2)CCCN(S(=O)(=O)c2ccc3ccccc3c2)C1.Cl`, the values for the IC50 in data set [1] and in data set [2] were 0.55 µM and 1.35 µM, respectively. Besides, the pIC50 in data set [1] turned out to be 6.26. For the same compound, the CC50 in the data set with MT4 is > 150 µM.
Take `C=C1CN(S(=O)(=O)c2ccc(C)cc2)CCCN(CC2CCCCC2)CCCN(S(=O)(=O)c2ccc(N(C)C)cc2)C1`: the values for the IC50 in data set [1] and in data set [2] were 0.063 µM and 0.18 µM, respectively. In the data set with MT4, this compound came in with a CC50 of 44 µM.
As for `C=C1CN(C(=O)c2ccc(OC)cc2)CCCN(Cc2ccccc2)CCCN(S(=O)(=O)c2ccc(C)cc2)C1`, the half-inhibitory concentration (IC50) is 4.22 µM in data set [1] and 3.86 µM in data set [2]. In the data set with MT4, this compound showed a CC50 of 23.6 µM.
The corresponding values for `C=C1CN(C(=O)c2ccc(C)cc2)CCCN(Cc2ccccc2)CCCN(S(=O)(=O)c2ccc(C)cc2)C1` are 3.78 µM, 3.95 µM and 19.9 µM.
The corresponding values for `C=C1CN(S(=O)(=O)c2ccc(C)cc2)CCCN(Cc2ccccc2)CCCN(S(=O)(=O)N(C)C)C1` are 1.58 µM, 12.8 µM and > 150 µM.
On to `C=C1CN(S(=O)(=O)c2ccc(C)cc2)CCCN(Cc2ccccc2)CCCN(S(=O)(=O)c2cccc(N)c2)C1.Cl`, for which, in data set [1], the IC50 was determined as 1.02 µM and the pIC50 is given as 5.99. Further, in data set [2], the IC50 was found to be 6.22 µM. Moreover, the 50% cytotoxic concentration (CC50) in the data set with MT4 is > 150 µM.
Turning to `C=C1CN(S(=O)(=O)c2ccc(C)cc2)CCCN(CC2CCCCC2)CCCN(S(=O)(=O)c2ccc(OCCCC)cc2)C1`, the IC50 in data set [1] came to 1.1 µM; in data set [2] it was 1.95 µM. Moreover, in the data set with MT4, the CC50 worked out at 13.2 µM.
The corresponding values for `C=C1CN(S(=O)(=O)c2ccc(C)cc2)CCCN(CC2CCCCC2)CCCN(S(=O)(=O)c2ccc(N)cc2)C1` are 1 µM, > 10 µM and 10.6 µM.
Take `C=C1CN(S(=O)(=O)c2ccc(C)cc2)CCCN(Cc2ccccc2)CCCN(S(=O)(=O)c2ccccc2N)C1.Cl`: in data set [1], the IC50 came out at 2.12 µM and the negative-log IC50 (pIC50) was found to be 5.66. In addition, in data set [2], the IC50 is 6.93 µM. For the same compound, the half-maximal cytotoxic concentration (CC50) in the data set with MT4 was found to be 70.3 µM.
As for `C=C1CN(S(=O)(=O)c2ccc(C)cc2)CCCN(Cc2ccccc2)CCCN(S(=O)(=O)c2ccc3c(c2)OCO3)C1.Cl`, in data set [1], the IC50 is 1.06 µM and the pIC50 is 5.97. For the same compound, the IC50 in data set [2] was determined as 14.2 µM. In the data set on MT4, the CC50 was > 150 µM.
Taken in the same sequence, the figures for `C=C1CN(S(=O)(=O)c2ccc(C)cc2)CCCN(Cc2ccccc2)CCCN(S(=O)(=O)c2cccc(N(C)C)c2)C1.Cl` were 0.79 µM, 6.1, > 50 µM and > 150 µM.
The corresponding values for `C=C1CN(S(=O)(=O)c2ccc(C)cc2)CCCN(Cc2ccccc2)CCCN(S(=O)(=O)c2ccc(OC(F)(F)F)cc2)C1.Cl` are 1.2 µM, 5.92, 3.26 µM and > 150 µM.
The corresponding values for `C=C1CN(S(=O)(=O)c2ccc(C)cc2)CCCN(Cc2ccccc2)CCCN(S(=O)(=O)c2ccc(OC)cc2)C1.Cl` are 0.29 µM, 6.54, 0.55 µM and > 150 µM.
As to `C=C1CN(S(=O)(=O)c2ccc(C)cc2)CCCN(Cc2ccccc2)CCCN(S(=O)(=O)c2ccc(F)cc2)C1.Cl`, the IC50 turned out to be 0.92 µM in data set [1] and 4.66 µM in data set [2]. The pIC50 in data set [1] stood at 6.04. Besides, the CC50 in the data set on MT4 was > 150 µM.
Take `C=C1CN(S(=O)(=O)c2ccc(C)cc2)CCCN(Cc2ccccc2)CCCN(S(=O)(=O)c2ccc(C)cc2)C1`: the pIC50 in data set [1] is 6.4.
Take `C=C1CN(S(=O)(=O)c2ccc(C)cc2)CCCN(Cc2ccccc2)CCCN(S(=O)(=O)c2cccc([N+](=O)[O-])c2)C1.Cl`: in data set [1], the IC50 is 2.02 µM and the pIC50 was found to be 5.69. The IC50 in data set [2] was > 50 µM. Further, the CC50 in the data set on MT4 is > 150 µM.
For the compound `C=C1CN(S(=O)(=O)c2ccc(C)cc2)CCCN(CC2CCCCC2)CCCN(S(=O)(=O)c2ccc(OCCCN3C(=O)c4ccccc4C3=O)cc2)C1`, the IC50 in data set [1] turned out to be 0.75 µM. For the same compound, the CC50 in the data set on MT4 is 32.2 µM.
Regarding `C=C1CN(S(=O)(=O)c2ccc(C)cc2)CCCN(Cc2ccccc2)CCCN(S(=O)(=O)c2ccn(C)c2)C1.Cl`, in data set [1], the IC50 stood at 3.17 µM and the pIC50 is on record as 5.5. Also, the IC50 in data set [2] is > 50 µM. The CC50 in the data set with MT4 is > 150 µM.
Consider `C#CCOc1ccc(S(=O)(=O)N2CCCN(Cc3ccccc3)CCCN(S(=O)(=O)c3ccc(C)cc3)CC(=C)C2)cc1.Cl`, for which the IC50 in data set [1] is 0.46 µM; in data set [2], 0.55 µM. Further, the pIC50 in data set [1] is recorded as 6.34. Besides, the CC50 with MT4 is > 150 µM.
On to `C=C1CN(S(=O)(=O)c2ccc(C)cc2)CCCN(CC2CCCCC2)CCCN(S(=O)(=O)c2ccc(-n3cccc3)cc2)C1`, for which the IC50 in data set [1] is 0.18 µM; in data set [2] it was 1.25 µM. In the data set with MT4, this compound had a CC50 of 48 µM.
As for `C=C1CN(S(=O)(=O)c2ccccc2)CCCN(Cc2ccccc2)CCCN(S(=O)(=O)c2ccc(C)cc2)C1.Cl`, in data set [1], the IC50 came to 1.46 µM and the negative-log IC50 (pIC50) is recorded as 5.84. In addition, the IC50 in data set [2] was > 50 µM. For the same compound, in the data set on MT4, the CC50 was > 150 µM.
With `C=C1CN(S(=O)(=O)c2ccc(C)cc2)CCCN(Cc2ccccc2)CCCN(S(=O)(=O)c2ccc([N+](=O)[O-])cc2)C1.Cl`, the IC50 was determined as 5.25 µM in data set [1] and 35.9 µM in data set [2]. Besides, the pIC50 in data set [1] stood at 5.28. Further, the CC50 in the data set with MT4 was > 150 µM.
Taken in the same sequence, the figures for `C=C1CN(S(=O)(=O)c2ccc(C)cc2)CCCN(Cc2ccccc2)CCCN(S(=O)(=O)N2CCOCC2)C1.Cl` were 1.08 µM, 8.99 µM, 5.97 and > 150 µM.
The corresponding values for `C=C1CN(S(=O)(=O)c2ccc(C)cc2)CCCN(Cc2ccccc2)CCCN(S(=O)(=O)c2ccc(SC)cc2)C1.Cl` are 0.23 µM, 1.44 µM, 6.64 and > 150 µM.
`C=C1CN(C(=O)c2ccccc2)CCCN(Cc2ccccc2)CCCN(S(=O)(=O)c2ccc(C)cc2)C1`: the IC50 in data set [1] is 7.32 µM; in data set [2], > 10 µM. This compound yielded a CC50 in the data set on MT4 of 15.8 µM.
In the case of `C=C1CN(S(=O)(=O)c2ccc(C)cc2)CCCN(Cc2ccccc2)CCCN(S(=O)(=O)c2ccccc2[N+](=O)[O-])C1.Cl`, in data set [1], the IC50 is 0.7 µM and the pIC50 is listed as 6.15. Also, the IC50 in data set [2] worked out at 27.7 µM. For the same compound, the CC50 with MT4 is > 150 µM.
Taken in the same sequence, the figures for `C=C1CN(S(=O)(=O)c2ccc(C)cc2)CCCN(Cc2ccccc2)CCCN(S(=O)(=O)c2ccc(OC)c(OC)c2)C1.Cl` were 0.31 µM, 6.51, 0.86 µM and > 150 µM.
As for `C=C1CN(C(=O)c2ccc(N)cc2)CCCN(Cc2ccccc2)CCCN(S(=O)(=O)c2ccc(C)cc2)C1`, the results for the IC50 in data set [1] and in data set [2] were > 50 µM and > 10 µM, respectively. In the data set with MT4, this compound gave a half-maximal cytotoxic concentration (CC50) of 13.7 µM.
`C=C1CN(S(=O)(=O)c2ccc(C)cc2)CCCN(CC2CCCCC2)CCCN(S(=O)(=O)c2ccc(OCCCN)cc2)C1`: the IC50 in data set [1] is > 50 µM. Moreover, in the data set with MT4, the midpoint of cytotoxicity, the CC50, lay at 11.6 µM.
Take `C=C1CN(S(=O)(=O)c2ccc(C)cc2)CCCN(CC2CCCCC2)CCCN(S(=O)(=O)c2ccc(N3CCOCC3)cc2)C1`: the IC50 was found to be 0.13 µM in data set [1] and 0.36 µM in data set [2]. Also, the CC50 in the data set with MT4 is > 150 µM.
Consider `C=C1CN(S(=O)(=O)c2ccc(C)cc2)CCCN(CC2CCCCC2)CCCN(S(=O)(=O)c2ccc(OC)cc2)C1`, for which the 50% inhibitory concentration (IC50) in data set [1] was found to be 0.15 µM; in data set [2], 0.49 µM. In addition, half-maximal cytotoxicity in the data set on MT4 (CC50) was put at 99 µM.
Turning to `C=C1CN(S(=O)(=O)c2ccc(C)cc2)CCCN(CC2CCCCC2)CCCN(S(=O)(=O)c2ccc(O)cc2)C1`, in data set [1], the IC50 was 1.14 µM. Further, the half-maximal cytotoxic concentration (CC50) with MT4 is > 150 µM.
For the compound `C=C1CN(S(=O)(=O)c2ccc(C)cc2)CCCN(Cc2ccccc2)CCCN(S(=O)(=O)c2ccc(O)cc2)C1.Cl`, the half-maximal inhibitory concentration (IC50) in data set [1] was 3.58 µM; in data set [2], 2.84 µM. The pIC50 in data set [1] amounted to 5.45. The CC50 in the data set on MT4 amounted to 13.6 µM.
In the case of `C=C1CN(S(=O)(=O)c2ccc(C)cc2)CCCN(Cc2ccccc2)CCCN(S(=O)(=O)c2ccc(OC(=S)N(C)C)cc2)C1.Cl`, in data set [1], the IC50 was 6.28 µM and the pIC50 came out at 5.2. Moreover, the IC50 in data set [2] is > 50 µM. The CC50 with MT4 is 106 µM.
Regarding `C=C1CN(S(=O)(=O)c2ccc(C)cc2)CCCN(Cc2ccccc2)CCCN(S(=O)(=O)c2ccc(OC)cc2OC)C1.Cl`, in data set [1], the IC50 came to 1.35 µM and the pIC50 was found to be 5.87. Further, the IC50 in data set [2] was 7 µM. In addition, the CC50 in the data set on MT4 was > 150 µM.
In the case of `C=C1CN(S(=O)(=O)c2ccc(C)cc2)CCCN(CC2CCCCC2)CCCN(S(=O)(=O)c2ccc(OCC)cc2)C1`, the IC50 in data set [1] was 0.19 µM; in data set [2], 0.62 µM. In the data set with MT4, this compound registered a 50% cytotoxic concentration (CC50) of 19.6 µM.

These data come from ChEMBL document CHEMBL3792300, “Tuning Side Arm Electronics in Unsymmetrical Cyclotriazadisulfonamide (CADA) Endoplasmic Reticulum (ER) Translocation Inhibitors to Improve their Human Cluster of Differentiation 4 (CD4) Receptor Down-Modulating Potencies” (J Med Chem, 2016).
